Reference: ChEMBL document CHEMBL1122391, “2-benzazepines. 6. Synthesis and pharmacological properties of the metabolites of 9-chloro-7-(2-chlorophenyl)-5H-pyrimido[5,4-d] [2]benzazepine” (J Med Chem, 1983)

Experiments:
[1] = target: GABA-A receptor; anion channel; test: Displacement of [3H]diazepam binding in rat brain membranes; type: cell membranes
[2] = system: Mus musculus; test: Effective dose required to prevent convulsions in mice after iv administration of 70 mg/kg of metrazole compound in antipentylene tetrazole test; type: functional
Summary of the method: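 Male CF-1 mice, 50–54 days old, tested by a modified Everett–Richards method. Metrazole 70 mg/kg is given iv, and convulsions are scored.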

[3] = organism: Mus musculus; test: Effective dose required for […] in mice in rotarod test; type: functional

Clc1ccc2c(c1)C(c1ccccc1Cl)=NCc1cncnc1-2
IC50 [1]: 1.7 nM
ED50 [2]: 0.59 mg/kg
ED50 [3]: 1.4 mg/kg

OC1N=C(c2ccccc2Cl)c2cc(Cl)ccc2-c2ncncc21 (centres undefined)
IC50 [1]: 6.4 nM
ED50 [2]: 0.74 mg/kg
ED50 [3]: 4.8 mg/kg

Oc1ccc(C2=NCc3cncnc3-c3ccc(Cl)cc32)c(Cl)c1
IC50 [1]: 100 nM
ED50 [2]: > 100 mg/kg
ED50 [3]: > 1000 mg/kg

[O-][n+]1cnc2c(c1)CN=C(c1ccccc1Cl)c1cc(Cl)ccc1-2
IC50 [1]: 1.25 nM
ED50 [2]: 0.65 mg/kg
ED50 [3]: 4.9 mg/kg

CN1C(=O)CN=C(c2ccccc2)c2cc(Cl)ccc21 [DIAZEPAM]
ED50 [2]: 1.4 mg/kg
ED50 [3]: 2.6 mg/kg
